From ChEMBL document CHEMBL1141560, “Alpha,beta-cyclic-beta-benzamido hydroxamic acids: novel templates for the design, synthesis, and evaluation of selective inhibitors of TNF-alpha converting enzyme (TACE)” (Bioorg Med Chem Lett, 2008)
Values belong to the compound of their own block, whether it stands above or below them.

Legend:
Type in all cases: ADME, organism-based
[1] = Oral bioavailability in rat; conditions: in vivo
[2] = Half life in rat at 5.0 mg/kg, iv; design: dose 5 mg/kg, route intravenous; conditions: in vivo
Method in brief: (§1)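 Rats given 5.0 mg/kg IV or PO by n-in-1 cassette dosing; three animals per dosing group, parameters reported as the group average.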

[3] = Oral bioavailability in rat at 5.0 mg/kg; conditions: in vivo; method in brief: as §1
[4] = AUC in rat at 5.0 mg/kg, po; design: dose 5 mg/kg, route oral; conditions: plasma; method in brief: as §1
[5] = Half life in rat at 5.0 mg/kg, po; design: dose 5 mg/kg, route oral; conditions: in vivo; method in brief: as §1
[6] = AUC in rat at 5.0 mg/kg, iv; design: dose 5 mg/kg, route intravenous; conditions: plasma; method in brief: as §1
[7] = Clearance in rat at 5.0 mg/kg, iv; design: dose 5 mg/kg, route intravenous; conditions: in vivo; method in brief: as §1
[8] = Volume of distribution at steady state in rat at 5.0 mg/kg, iv; design: dose 5 mg/kg, route intravenous; conditions: in vivo, read-out: Vdss; method in brief: as §1
[9] = AUC in rat at […], iv; design: dose 3.3 mg/kg, route intravenous; conditions: plasma
[10] = Oral bioavailability in rat at […]; conditions: in vivo
[11] = AUC in rat at […], po; design: dose 3.3 mg/kg, route oral; conditions: plasma
[12] = Volume of distribution at steady state in rat at […], iv; design: dose 3.3 mg/kg, route intravenous; conditions: in vivo, read-out: Vdss
[13] = Clearance in rat at […], iv; design: dose 3.3 mg/kg, route intravenous; conditions: in vivo
[14] = Half life in rat at […], po; design: dose 3.3 mg/kg, route oral; conditions: in vivo
[15] = Half life in rat at […], iv; design: dose 3.3 mg/kg, route intravenous; conditions: in vivo

bioavailability [1]: 3%
SMILES: Cc1cc(COc2ccc(C(=O)N[C@@H]3CN(S(C)(=O)=O)C[C@@H]3C(=O)NO)cc2)c2ccccc2n1

half-life [2]: 2.1 h
bioavailability [3]: 21%
AUC [4]: 0.846 µM·h
half-life [5]: 2.9 h
AUC [6]: 4.06 µM·h
clearance [7]: 38.3 mL/min/kg
Vd [8]: 0.8 L/kg
SMILES: Cc1cc(COc2ccc(C(=O)N[C@@H]3COC[C@@H]3C(=O)NO)cc2)c2ccccc2n1

AUC [9]: 2.23 µM·h
bioavailability [10]: 25%
AUC [11]: 0.567 µM·h
Vd [12]: 1.7 L/kg
clearance [13]: 55 mL/min/kg
half-life [14]: 3.1 h
half-life [15]: 2.9 h
SMILES: C#CCN1C[C@H](C(=O)NO)[C@H](NC(=O)c2ccc(OCc3cc(C)nc4ccccc34)cc2)C1
